From ChEMBL document CHEMBL4020823, “Highly Selective, Potent, and Oral mTOR Inhibitor for Treatment of Cancer as Autophagy Inducer” (J Med Chem, 2018)
Activity calls are given as the source filed them. The rule behind the calls is not given here.

Experiments:
HeLa = experiment: Inhibition of mTORC1 in human HeLa cells assessed as reduction in 4E-BP1 phosphorylation at Ser65 residues at 0.5 to 1 uM by Western blot analysis; type: cell-based
How it was run: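 Cells treated with the indicated concentrations, then whole-cell lysates immunoblotted. mTORC1 activity read as S6 and 4E-BP1 phosphorylation; mTORC2 activity read as AKT Ser473 phosphorylation. Blocking in 5% skim milk, primary antibodies at 4 °C overnight, peroxidase-conjugated secondary, ECL detection.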

SK-OV-3 = experiment: Growth inhibition of human SKOV3 cells after 72 hrs by CCK8 assay; type: functional, cell-based; conditions: SK-OV-3, 72 h
How it was run: (§1)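 Cells were seeded at 2000–3000 per well and grown 24 h in serum-containing medium. They were then exposed to serially diluted compound for 72 h at 37 °C, 5% CO2. CCK8 reagent was added for 1–4 h and absorbance read at 450 nm. Inhibition = (AC − AS)/(AC − Ab) × 100%. IC50 is the average of at least three independent determinations.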

T47D [1] = experiment: Induction of autophagy in human T47D cells assessed as increase in LC3-2 level at 0.25 to 0.5 uM after 48 hrs by Western blot analysis; type: functional, cell-based
How it was run: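 Cells treated with test agents at several concentrations for 2 days (48 h). LC3B-II detected by Western blot on lysates, with β-actin as internal control. Membranes blocked in 5% skim milk, primary antibodies at 4 °C overnight, peroxidase-conjugated anti-mouse or anti-rabbit IgG secondary, ECL detection.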

MDA-MB-231 = experiment: Cell cycle arrest in human MDA-MB-231 cells assessed as accumulation at G0/G1 phase at 0.25 to 0.5 uM after 24 hrs by propidium iodide-staining based flow cytometric analysis; type: functional
How it was run: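 Cells were seeded at 5 × 10^5 cells/mL. At 24 h after plating they were treated with increasing concentrations for 24 h, washed in PBS, and fixed in ice-cold 70% ethanol for at least 24 h. They were stained with propidium iodide plus RNase A for 30 min at 37 °C and analysed by flow cytometry for phase distribution.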

T47D [2] = experiment: Antitumor activity against human T47D cells xenografted in BALB/c nude mouse assessed as decrease in tumor growth at 30 mg/kg, po administered via gavage after 3 weeks relative to control; type: functional; conditions: 504 h, read-out: TGI
[3] = target: DNA-dependent protein kinase catalytic subunit (Homo sapiens, UniProt P78527); experiment: Inhibition of full length recombinant human DNA-PK
Sequence of DNA-dependent protein kinase catalytic subunit (P78527 whole entry): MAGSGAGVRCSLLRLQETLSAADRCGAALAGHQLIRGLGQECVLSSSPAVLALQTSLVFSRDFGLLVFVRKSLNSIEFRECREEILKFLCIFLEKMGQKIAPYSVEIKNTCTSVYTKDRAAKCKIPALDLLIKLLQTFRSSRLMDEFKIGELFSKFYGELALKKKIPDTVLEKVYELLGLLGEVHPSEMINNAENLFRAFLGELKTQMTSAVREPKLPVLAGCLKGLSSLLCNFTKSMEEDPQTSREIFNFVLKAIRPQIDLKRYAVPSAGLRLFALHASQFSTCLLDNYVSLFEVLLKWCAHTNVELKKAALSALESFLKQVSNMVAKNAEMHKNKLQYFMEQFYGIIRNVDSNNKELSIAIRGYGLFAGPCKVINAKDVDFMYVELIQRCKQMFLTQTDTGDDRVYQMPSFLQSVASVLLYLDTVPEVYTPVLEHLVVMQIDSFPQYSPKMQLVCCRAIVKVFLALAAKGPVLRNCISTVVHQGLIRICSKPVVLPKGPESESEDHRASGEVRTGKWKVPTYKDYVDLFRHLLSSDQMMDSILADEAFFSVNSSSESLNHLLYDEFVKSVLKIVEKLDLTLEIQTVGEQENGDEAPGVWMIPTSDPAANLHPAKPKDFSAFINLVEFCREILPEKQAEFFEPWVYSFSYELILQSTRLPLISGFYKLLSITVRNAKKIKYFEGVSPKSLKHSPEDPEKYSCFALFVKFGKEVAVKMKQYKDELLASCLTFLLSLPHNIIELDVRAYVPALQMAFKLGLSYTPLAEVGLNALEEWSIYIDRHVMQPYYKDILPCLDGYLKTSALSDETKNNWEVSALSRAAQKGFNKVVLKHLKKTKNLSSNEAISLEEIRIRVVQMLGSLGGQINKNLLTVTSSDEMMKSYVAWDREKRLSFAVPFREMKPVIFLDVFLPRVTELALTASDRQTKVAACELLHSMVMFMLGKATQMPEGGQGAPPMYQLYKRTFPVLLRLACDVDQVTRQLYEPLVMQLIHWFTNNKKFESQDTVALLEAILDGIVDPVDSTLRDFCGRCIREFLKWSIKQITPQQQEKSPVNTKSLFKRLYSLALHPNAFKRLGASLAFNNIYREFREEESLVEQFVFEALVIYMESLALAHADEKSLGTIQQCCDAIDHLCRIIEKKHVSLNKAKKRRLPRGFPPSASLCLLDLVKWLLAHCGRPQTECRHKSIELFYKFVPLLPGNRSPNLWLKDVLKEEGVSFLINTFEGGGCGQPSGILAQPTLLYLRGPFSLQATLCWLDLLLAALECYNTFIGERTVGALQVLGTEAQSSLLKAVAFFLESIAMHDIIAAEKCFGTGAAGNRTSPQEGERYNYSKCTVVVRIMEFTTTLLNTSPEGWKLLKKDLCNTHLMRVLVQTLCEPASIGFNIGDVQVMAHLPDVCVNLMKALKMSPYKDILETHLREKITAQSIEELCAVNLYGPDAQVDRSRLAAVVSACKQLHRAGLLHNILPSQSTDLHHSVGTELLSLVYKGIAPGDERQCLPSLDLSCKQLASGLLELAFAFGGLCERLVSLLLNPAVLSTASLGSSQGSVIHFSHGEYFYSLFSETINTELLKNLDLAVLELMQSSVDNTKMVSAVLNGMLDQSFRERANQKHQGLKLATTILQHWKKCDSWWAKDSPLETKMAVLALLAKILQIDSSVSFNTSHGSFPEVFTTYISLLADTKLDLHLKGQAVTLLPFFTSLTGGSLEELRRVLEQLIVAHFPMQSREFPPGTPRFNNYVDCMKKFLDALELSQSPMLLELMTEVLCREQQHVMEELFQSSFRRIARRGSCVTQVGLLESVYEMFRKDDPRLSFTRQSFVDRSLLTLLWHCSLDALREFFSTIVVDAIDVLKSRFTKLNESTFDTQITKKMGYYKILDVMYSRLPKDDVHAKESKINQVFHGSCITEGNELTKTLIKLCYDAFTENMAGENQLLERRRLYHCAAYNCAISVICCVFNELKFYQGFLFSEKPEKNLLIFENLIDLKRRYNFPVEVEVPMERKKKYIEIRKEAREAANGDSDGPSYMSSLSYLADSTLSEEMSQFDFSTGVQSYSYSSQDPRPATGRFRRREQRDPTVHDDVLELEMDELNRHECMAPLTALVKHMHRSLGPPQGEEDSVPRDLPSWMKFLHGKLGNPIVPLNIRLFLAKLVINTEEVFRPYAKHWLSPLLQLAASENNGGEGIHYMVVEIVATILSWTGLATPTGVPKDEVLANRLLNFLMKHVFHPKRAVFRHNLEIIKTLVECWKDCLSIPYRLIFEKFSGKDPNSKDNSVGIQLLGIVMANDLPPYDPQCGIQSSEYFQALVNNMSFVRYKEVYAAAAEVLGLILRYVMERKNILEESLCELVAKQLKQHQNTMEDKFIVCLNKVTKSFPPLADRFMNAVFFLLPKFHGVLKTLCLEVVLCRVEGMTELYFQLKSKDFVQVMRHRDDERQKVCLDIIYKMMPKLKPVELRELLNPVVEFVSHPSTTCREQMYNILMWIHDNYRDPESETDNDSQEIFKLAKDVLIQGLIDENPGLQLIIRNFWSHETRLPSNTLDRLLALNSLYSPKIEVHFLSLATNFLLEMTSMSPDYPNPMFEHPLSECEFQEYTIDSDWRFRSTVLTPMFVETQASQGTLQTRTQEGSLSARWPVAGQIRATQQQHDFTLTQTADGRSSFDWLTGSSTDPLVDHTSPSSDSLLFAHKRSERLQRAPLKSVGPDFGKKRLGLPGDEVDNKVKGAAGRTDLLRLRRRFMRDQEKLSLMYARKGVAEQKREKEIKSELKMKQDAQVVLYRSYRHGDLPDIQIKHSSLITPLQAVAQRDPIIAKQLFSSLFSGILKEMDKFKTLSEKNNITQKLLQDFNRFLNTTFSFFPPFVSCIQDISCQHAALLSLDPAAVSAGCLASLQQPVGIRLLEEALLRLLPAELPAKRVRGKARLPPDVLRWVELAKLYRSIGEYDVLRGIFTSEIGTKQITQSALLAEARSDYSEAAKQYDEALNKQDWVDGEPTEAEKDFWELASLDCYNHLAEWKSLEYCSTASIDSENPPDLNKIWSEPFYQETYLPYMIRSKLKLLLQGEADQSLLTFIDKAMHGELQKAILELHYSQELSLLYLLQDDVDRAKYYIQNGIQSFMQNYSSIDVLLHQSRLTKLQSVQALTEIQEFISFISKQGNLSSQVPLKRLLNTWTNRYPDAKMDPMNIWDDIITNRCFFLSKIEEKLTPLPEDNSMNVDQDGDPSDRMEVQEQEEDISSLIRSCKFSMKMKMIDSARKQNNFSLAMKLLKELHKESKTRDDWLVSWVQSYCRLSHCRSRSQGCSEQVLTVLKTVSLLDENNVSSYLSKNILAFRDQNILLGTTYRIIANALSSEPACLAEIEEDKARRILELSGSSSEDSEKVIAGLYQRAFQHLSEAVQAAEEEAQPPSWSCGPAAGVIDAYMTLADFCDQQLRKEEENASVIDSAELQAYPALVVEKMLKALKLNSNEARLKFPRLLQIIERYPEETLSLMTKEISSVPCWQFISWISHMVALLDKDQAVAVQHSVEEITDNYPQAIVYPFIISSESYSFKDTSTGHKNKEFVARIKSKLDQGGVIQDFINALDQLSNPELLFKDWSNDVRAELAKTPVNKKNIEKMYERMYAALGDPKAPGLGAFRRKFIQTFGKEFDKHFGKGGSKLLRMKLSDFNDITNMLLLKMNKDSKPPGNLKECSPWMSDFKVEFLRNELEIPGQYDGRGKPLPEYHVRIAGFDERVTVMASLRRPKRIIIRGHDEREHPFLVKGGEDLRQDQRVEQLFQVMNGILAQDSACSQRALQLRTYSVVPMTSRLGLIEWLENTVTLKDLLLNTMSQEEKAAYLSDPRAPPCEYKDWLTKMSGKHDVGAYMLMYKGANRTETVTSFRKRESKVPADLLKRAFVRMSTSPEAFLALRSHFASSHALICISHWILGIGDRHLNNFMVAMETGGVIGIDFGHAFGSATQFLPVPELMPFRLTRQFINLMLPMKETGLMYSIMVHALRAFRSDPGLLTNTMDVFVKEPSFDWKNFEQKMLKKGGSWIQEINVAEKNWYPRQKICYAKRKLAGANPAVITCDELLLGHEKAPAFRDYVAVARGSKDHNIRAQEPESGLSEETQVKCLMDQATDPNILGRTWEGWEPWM

NCI-H460 = experiment: Growth inhibition of human H460 cells after 72 hrs by CCK8 assay; type: functional, cell-based; conditions: NCI-H460, 72 h; how it was run: as §1

With `N#CCN1CCC(n2c(=O)cnc3cnc4ccc(-c5ccc(N)nc5)cc4c32)CC1` the inhibition (HeLa) was “Active”, the IC50 (SK-OV-3) was 1850 nM and the Activity (T47D [1]) was “Active”. The Activity (MDA-MB-231) was “Active”, the inhibition in vivo at 30 mg/kg (T47D [2]) was 75.6% and the IC50 [3] was 26 nM. It also gave an IC50 (NCI-H460) of 1780 nM.
